# According to PMC6424611 (Journal of molecular biology, 2019):
# Where no end group is shown, it is not given here. The star is where a group is joined. Biotin = O=C1N[C@H]2[C@H](CS[C@H]2CCCCC(=O)*)N1; TTDS = NCCCOCCOCCOCCCNC(=O)CCC(=O)*
# Tests used:
# GRID2IP-2 PDZ [1] = target: T1, GRID2IP-2 PDZ (Homo sapiens, UniProt A4D2P6); experiment: surface plasmon resonance; format: binding; conditions: internal standard; biotinylated HPV16 E6 peptide immobilized; steady state
# Summary of the method: (§1)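 Biacore SPR on a CM5 chip. Streptavidin was immobilized by EDC coupling, then biotinylated HPV16 E6 peptide was captured and extensively washed. Tandem Ni/MBP-purified MBP-PDZ domains were then injected. The E6 peptide served as an internal standard.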
# PDZD7-3 PDZ = target: T2, PDZD7-3 PDZ (Homo sapiens, UniProt Q9H5P4); experiment: surface plasmon resonance; format: binding; conditions: internal standard; biotinylated HPV16 E6 peptide immobilized; steady state
# T2 sequence (Q9H5P4 862-934 limits assumed): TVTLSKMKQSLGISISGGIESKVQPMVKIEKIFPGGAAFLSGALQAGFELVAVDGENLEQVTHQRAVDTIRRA
# Summary of the method: as §1
# MAST1 PDZ = target: T3, MAST1 PDZ (Homo sapiens, UniProt Q9Y2H9); experiment: surface plasmon resonance; format: binding; conditions: internal standard; biotinylated HPV16 E6 peptide immobilized; steady state
# T3 sequence (Q9Y2H9 967-1055 limits assumed): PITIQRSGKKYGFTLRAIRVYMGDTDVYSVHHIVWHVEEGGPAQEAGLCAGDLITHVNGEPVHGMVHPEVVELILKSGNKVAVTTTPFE
# Summary of the method: as §1
# GOPC PDZ = GOPC PDZ (Homo sapiens, UniProt Q9HD26); experiment: surface plasmon resonance; format: binding; conditions: internal standard; biotinylated HPV16 E6 peptide immobilized; steady state
# GORASP2 PDZ = experiment: surface plasmon resonance; format: binding, human; conditions: internal standard; biotinylated HPV16 E6 peptide immobilized; steady state
# Summary of the method: as §1
# PARD3B-1 PDZ [2] = target: T4, PARD3B-1 PDZ (Homo sapiens, UniProt Q8TEW8); experiment: surface plasmon resonance; format: binding; conditions: internal standard; biotinylated HPV16 E6 peptide immobilized; steady state
# T4 sequence (Q8TEW8 201-289 limits assumed): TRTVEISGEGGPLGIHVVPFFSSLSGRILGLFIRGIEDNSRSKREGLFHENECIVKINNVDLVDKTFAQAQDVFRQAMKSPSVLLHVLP
# Summary of the method: as §1
# HTRA1 PDZ = HTRA1 PDZ (Homo sapiens, UniProt Q92743); experiment: surface plasmon resonance; format: binding; conditions: internal standard; biotinylated HPV16 E6 peptide immobilized; steady state
# Summary of the method: as §1
# SNTG2 PDZ = target: T5, SNTG2 PDZ (Homo sapiens, UniProt Q9NY99); experiment: surface plasmon resonance; format: binding; conditions: internal standard; biotinylated HPV16 E6 peptide immobilized; steady state
# T5 sequence (Q9NY99 73-156 limits assumed): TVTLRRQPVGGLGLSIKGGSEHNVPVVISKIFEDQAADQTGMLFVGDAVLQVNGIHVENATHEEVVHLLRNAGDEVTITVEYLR
# Summary of the method: as §1
# SNX27 PDZ [3] = target: T6, SNX27 PDZ (Homo sapiens, UniProt Q96L92); experiment: surface plasmon resonance; format: binding; conditions: internal standard; biotinylated HPV16 E6 peptide immobilized; steady state
# ARHGEF12 = experiment: NanoBiT protein-protein interaction assay; format: cell-based, human; conditions: RSK1–ARHGEF12 sensor, 20 ng/ml EGF, serum-starved HEK293T, 60 min
# Summary of the method: (§2)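 Full-length RSK1 (N-terminal SmBiT) is paired with an N-terminal LgBiT fusion of the partner: ARHGEF12 isoform 2, GOPC isoform 2, PARD3B 1–913, or SYNJ2BP. Sensors are transiently co-expressed in HEK293T cells, which are serum-starved for 20 h from 4 h post-transfection and assayed with Nano-Glo at 24 h. Steady-state signal is referenced to the wild-type pair. For the EGF response (20 ng/ml, 60 min), signal is normalized to initial luminescence and to unstimulated furimazine decay. At least 6 replicates.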
# GOPC = experiment: NanoBiT protein-protein interaction assay; format: cell-based, human; conditions: RSK1–GOPC sensor, 20 ng/ml EGF, serum-starved HEK293T, 60 min
# Summary of the method: as §2
# PARD3B = experiment: NanoBiT protein-protein interaction assay; format: cell-based, human; conditions: RSK1–PARD3B sensor, 20 ng/ml EGF, serum-starved HEK293T, 60 min
# Summary of the method: as §2
# MAGI1 = experiment: NanoBiT protein-protein interaction assay; format: cell-based, human; conditions: RSK1–MAGI1 sensor, 20 ng/ml EGF, serum-starved HEK293T, 60 min
# Summary of the method: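 Full-length RSK1 (N-terminal SmBiT) is co-expressed with full-length MAGI1–LgBiT in HEK293T cells by FuGene HD transfection, then serum-starved for 20 h in CO2-independent medium. Cells are read with Nano-Glo 24 h post-transfection. Steady-state luminescence of mutant sensors is referenced to the wild-type pair. For the 20 ng/ml EGF response, signal is followed for 60 min and normalized to initial luminescence and to furimazine decay in unstimulated cells. At least 6 biological replicates.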
# SYNJ2BP = experiment: NanoBiT protein-protein interaction assay; format: cell-based, human; conditions: RSK1–SYNJ2BP sensor, 20 ng/ml EGF, serum-starved HEK293T, 60 min
# Summary of the method: as §2
# ERK2 = experiment: NanoBiT protein-protein interaction assay; format: cell-based; conditions: RSK1–ERK2 sensor, 20 ng/ml EGF, serum-starved HEK293T, 60 min
# Summary of the method: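 Full-length RSK1 carries an N-terminal SmBiT tag, and full-length ERK2 is fused to LgBiT. HEK293T cells (DMEM, 10% FBS) are seeded at 2×10^4/well 24 h before FuGene HD co-transfection, then starved for 20 h in CO2-independent medium from 4 h post-transfection. After 20 ng/ml EGF, Nano-Glo luminescence is followed for 60 min and normalized to initial signal and to furimazine decay in unstimulated cells. At least 6 biological replicates.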
# ARHGEF12 PDZ = target: T7, ARHGEF12 PDZ (Homo sapiens, UniProt Q9NZN5); experiment: holdup assay; format: binding; conditions: words
# T7 sequence (Q9NZN5 72-151 limits assumed): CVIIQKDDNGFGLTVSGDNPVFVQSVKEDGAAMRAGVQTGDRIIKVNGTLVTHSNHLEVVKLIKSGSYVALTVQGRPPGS
# Summary of the method: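 Automated holdup against N-terminally biotinylated (TTDS linker) RSK1 725–735 peptides, unphosphorylated and phosphorylated, in triplicate. PDZome v2 clones were codon-optimized and expressed in E. coli, with soluble lysate adjusted to ~4 μM. BI is the PDZ fraction depleted from the fluid phase.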
# GRID2IP-2 PDZ [4] = target: T1, GRID2IP-2 PDZ; experiment: holdup assay; format: binding; conditions: words; GRID2IP
# Summary of the method: (§3)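 Automated holdup in triplicate measured biotinylated (N-terminal TTDS linker) RSK1 725–735 peptides, unphosphorylated or phosphorylated, against E. coli-expressed PDZome v2 domains. Soluble lysate was adjusted to ~4 μM, giving 255 domains for the unphosphorylated and 252 for the phosphorylated peptide. Binding intensity (BI) is the fraction of PDZ depleted from the fluid phase. BI 0.2 was the high-confidence threshold.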
# PARD3B-1 PDZ [5] = target: T4, PARD3B-1 PDZ; experiment: holdup assay; format: binding; conditions: words; PARD3B
# Summary of the method: as §3
# SNX27 PDZ [6] = target: T6, SNX27 PDZ; experiment: holdup assay; format: binding; conditions: words
# [7] = tested on: first PDZ domain of NHERF (EBP50); experiment: holdup assay; format: binding, human
# [8] = tested on: first PDZ domain of Scribble; experiment: holdup assay; format: binding, human
# RhoA = experiment: G-LISA RhoA activation assay; format: cell-based; conditions: ARHGEF12 mutants, n=4
# T1 sequence (A4D2P6 279-356 limits assumed): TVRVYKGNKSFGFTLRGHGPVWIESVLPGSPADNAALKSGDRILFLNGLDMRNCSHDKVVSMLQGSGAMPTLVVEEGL
# HTRA1 PDZ, sequence (Q92743 365-467 limits assumed): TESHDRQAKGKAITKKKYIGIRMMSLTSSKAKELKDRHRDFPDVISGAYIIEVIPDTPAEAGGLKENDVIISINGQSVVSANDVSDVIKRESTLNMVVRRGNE
compound,measurement,setting,value
CC(C)C[C@H](NC(=O)[C@H](CCC(N)=O)NC(=O)[C@@H](NC(=O)[C@H](CCC(=O)O)NC(=O)[C@H](CCCNC(=N)N)NC(=O)[C@H](CCCNC(=N)N)NC(=O)[C@@H](NC(=O)[C@H](CCCNC(=N)N)NC(=O)[C@H](CO)NC(=O)[C@@H](N)CO)[C@@H](C)O)[C@@H](C)O)C(=O)O [HPV16 E6],"KD, SPR, HPV16 E6",GRID2IP-2 PDZ [1],no binding
same,"KD, SPR, HPV16 E6",PDZD7-3 PDZ,no binding
same,"KD, SPR, HPV16 E6",MAST1 PDZ,no binding
same,"KD, SPR, HPV16 E6",GOPC PDZ,no binding
same,"KD, SPR, HPV16 E6",GORASP2 PDZ,no binding
same,"KD, SPR, HPV16 E6",PARD3B-1 PDZ [2],no binding
same,"KD, SPR, HPV16 E6",HTRA1 PDZ,no binding
same,"KD, SPR, HPV16 E6",SNTG2 PDZ,no binding
same,"KD, SPR, HPV16 E6",SNX27 PDZ [3],no binding
"EGF: epidermal growth factor (Sigma-Aldrich), 20 ng/ml (NSDSECPLSHDGYCLHDGVCMYIEALDKYACNCVVGYIGERCQYRDLKWWELR; UniProt P01133 971-1023, looked up)",change in luminescence after EGF,ARHGEF12,decrease in luminescence
same,change in luminescence after EGF,GOPC,decrease in luminescence
same,change in luminescence after EGF,PARD3B,did not show any change
same,change in luminescence after EGF,MAGI1,decrease in luminescence
same,change in luminescence after EGF,SYNJ2BP,increased luminescence
same,change in luminescence after EGF,ERK2,time-modulated decrease of the luminescence signal
RSK1 PBM: PDZ binding motif of the RSK1 C-terminal tail ({Biotin-TTDS}-RRVRKLPSTTL),effect of phosphorylation on binding,ARHGEF12 PDZ,mostly eliminated
same,effect of phosphorylation on binding,GRID2IP-2 PDZ [4],mostly eliminated
same,affinity to both states of the RSK1 PBM,PARD3B-1 PDZ [5],comparable affinities to both states
same,effect of phosphorylation on binding,SNX27 PDZ [6],promoted by phosphorylation
same,interaction detected,[7],did not detect any interaction
same,BI,[8],0.17–0.18
S1288E: ARHGEF12 mutant mimicking the RSK1 phosphorylation site,decrease of RhoA signal by ARHGEF12 mutation,RhoA,20%
